ChEMBL document CHEMBL2424621, “Discovery, synthesis and biological evaluation of cycloprotoberberine derivatives as potential antitumor agents” (Eur J Med Chem, 2013)
In brackets after ≈: the same amount, converted by molar mass. Activity calls are given as the source filed them. No cut-off for these calls is given here.

Tests used:
[1] = test system: HepG2; assay: Antiproliferative activity against human HepG2 cells assessed as growth inhibition at 0.6 ug/ml after 48 hrs by SRB assay; type: functional; conditions: HepG2, 48 h, read-out: GI
In short: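 Single-concentration SRB screen. HepG2 cells were grown in MEM-EBSS with 10% FBS and exposed to 0.6 µg/mL compound for 48 h alongside untreated controls. Cells were fixed with TCA and stained with SRB, then read at 492 nm. Results are given as % inhibition versus control, from triplicates reported as mean and SD.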

[2] = target: DNA topoisomerase 2-alpha (Homo sapiens) (UniProt P11388); conditions: 100 ug/ml
[3] = test system: HCT-116; assay: Antiproliferative activity against human HCT116 cells assessed as growth inhibition after 48 hrs by SRB assay; type: functional, cell-based; conditions: HCT-116, 48 h
In short: (§1)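 SRB assay. Cells were seeded at 4×10^3–8×10^3/mL in MEM-EBSS with 10% heat-inactivated FBS at 37 °C and 5% CO2, then treated at 0.039, 0.15, 0.63 and 2.5 µg/mL for 24 or 48 h. Cells were fixed with 50% TCA, stained with 0.4% SRB in 1% acetic acid and solubilized in 10 mM Trizma base, with absorbance read at 492 nm. IC50 is the concentration giving 50% of control cell number, from triplicates reported as mean and SD.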

[4] = test system: HCT-116; assay: Antiproliferative activity against human HCT116 cells assessed as growth inhibition after 24 hrs by SRB assay; type: functional, cell-based; conditions: HCT-116, 24 h; in short: as §1
[5] = test system: HepG2; assay: Antiproliferative activity against human HepG2 cells assessed as growth inhibition after 48 hrs by SRB assay; type: functional, cell-based; conditions: HepG2, 48 h; in short: as §1
[6] = test system: HepG2; assay: Antiproliferative activity against human HepG2 cells assessed as growth inhibition after 24 hrs by SRB assay; type: functional, cell-based; conditions: HepG2, 24 h; in short: as §1
[7] = Antiproliferative activity against human MCF7/ADR cells assessed as growth inhibition after 24 to 48 hrs by SRB assay; type: functional, cell-based; conditions: NCI/ADR-RES
In short: (§2)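 Parental MCF-7 cells and doxorubicin-resistant MCF-7/ADrR cells were tested; the resistant line was maintained in medium containing DOX. Each line was treated at 0.039–2.5 µg/mL for 24 and 48 h. Growth was read by SRB staining after TCA fixation, with absorbance at 492 nm. IC50 is the concentration reducing cell number to 50% of control, from triplicates.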

[8] = target: T1, DNA topoisomerase 1 (Homo sapiens) (UniProt P11387); conditions: 18 to 36 uM
T1 sequence (whole entry): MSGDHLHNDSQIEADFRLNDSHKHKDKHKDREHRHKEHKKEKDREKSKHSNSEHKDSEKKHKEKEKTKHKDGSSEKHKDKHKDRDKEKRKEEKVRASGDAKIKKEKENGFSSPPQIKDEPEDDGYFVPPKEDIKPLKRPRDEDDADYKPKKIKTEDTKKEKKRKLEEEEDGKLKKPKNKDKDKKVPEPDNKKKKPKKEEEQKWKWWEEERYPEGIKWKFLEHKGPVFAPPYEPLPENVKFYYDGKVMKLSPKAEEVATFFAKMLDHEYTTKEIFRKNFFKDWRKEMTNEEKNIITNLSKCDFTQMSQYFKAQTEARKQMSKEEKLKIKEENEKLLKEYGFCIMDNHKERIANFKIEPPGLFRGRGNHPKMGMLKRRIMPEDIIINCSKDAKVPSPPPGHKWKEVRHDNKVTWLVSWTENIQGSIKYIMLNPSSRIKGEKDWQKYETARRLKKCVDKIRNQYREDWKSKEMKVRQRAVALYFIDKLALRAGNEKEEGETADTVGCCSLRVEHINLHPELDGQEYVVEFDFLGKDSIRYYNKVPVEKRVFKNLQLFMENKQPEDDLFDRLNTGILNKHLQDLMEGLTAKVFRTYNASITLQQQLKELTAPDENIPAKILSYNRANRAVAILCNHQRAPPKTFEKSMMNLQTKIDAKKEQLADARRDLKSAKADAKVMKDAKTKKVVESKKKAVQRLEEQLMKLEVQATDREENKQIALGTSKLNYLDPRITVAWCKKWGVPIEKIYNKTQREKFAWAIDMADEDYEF

[9] = test system: HCT-116; assay: Cell cycle arrest in human HCT116 cells assessed as accumulation at G2/M phase at 0.5 ug/ml after 24 hrs using propidium iodide staining by flow cytometric analysis (reference value: 22.2%); type: functional
[10] = target: DNA topoisomerase 2-alpha (Homo sapiens) (UniProt P11388); assay: Inhibition of human DNA topoisomerase 2 assessed as decatenation of kinetoplast DNA at 15 ug/ml after 30 mins
In short: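 Decatenation assay with 0.15 µg kinetoplast DNA and 4 U human Top II. Buffer was 50 mM Tris-HCl pH 8, 120 mM KCl, 10 mM MgCl2, 0.5 mM ATP, 0.5 mM DTT and 30 µg/mL BSA, incubated at 37 °C for 30 min with or without compound. Reactions were stopped with Sarkosyl loading dye and run on 1% agarose in TAE at 4 V/cm for 40 min. Gels were stained with ethidium bromide and imaged under UV.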

[11] = test system: HCT-116; assay: Cell cycle arrest in human HCT116 cells assessed as accumulation at S phase at 0.5 ug/ml after 12 hrs using propidium iodide staining by flow cytometric analysis (reference value: 29.1%); type: functional
[12] = target: T1, DNA topoisomerase 1 (Homo sapiens); assay: Inhibition of human DNA topoisomerase 1 assessed as decrease in mobility of relaxed isomers of supercoiled pBR322 DNA at 15 uM after 30 mins
In short: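 Gel-based relaxation assay with 1 unit human Top I. Enzyme was preincubated with compound at 37 °C for 20 min, then 0.5 µg supercoiled pBR322 DNA was added and incubated at 37 °C for 30 min. Reactions were stopped with 0.5% SDS, bromophenol blue and 15% glycerol. Relaxed and supercoiled forms were resolved by agarose electrophoresis.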

[13] = test system: HCT-116; assay: Cell cycle arrest in human HCT116 cells assessed as accumulation at S phase at 0.5 ug/ml after 4 hrs using propidium iodide staining by flow cytometric analysis (reference value: 29.1%); type: functional
[14] = test system: MCF7; assay: Antiproliferative activity against human MCF7 cells assessed as growth inhibition after 24 to 48 hrs by SRB assay; type: functional, cell-based; in short: as §2
[15] = test system: HCT-116; assay: Cell cycle arrest in human HCT116 cells assessed as accumulation at G0/G1 phase at 0.5 ug/ml after 12 hrs using propidium iodide staining by flow cytometric analysis (reference value: 48.7%); type: functional
[16] = test system: HCT-116; assay: Cell cycle arrest in human HCT116 cells assessed as accumulation at G2/M phase at 0.5 ug/ml after 12 hrs using propidium iodide staining by flow cytometric analysis (reference value: 22.2%); type: functional
[17] = test system: HCT-116; assay: Cell cycle arrest in human HCT116 cells assessed as accumulation at G0/G1 phase at 0.5 ug/ml after 24 hrs using propidium iodide staining by flow cytometric analysis (reference value: 48.7%); type: functional
[18] = test system: HCT-116; assay: Cell cycle arrest in human HCT116 cells assessed as accumulation at S phase at 0.5 ug/ml after 24 hrs using propidium iodide staining by flow cytometric analysis (reference value: 29.1%); type: functional
[19] = test system: HCT-116; assay: Cell cycle arrest in human HCT116 cells assessed as accumulation at G2/M phase at 0.5 ug/ml after 4 hrs using propidium iodide staining by flow cytometric analysis (reference value: 22.2%); type: functional
[20] = test system: HCT-116; assay: Cell cycle arrest in human HCT116 cells assessed as accumulation at G0/G1 phase at 0.5 ug/ml after 4 hrs using propidium iodide staining by flow cytometric analysis (reference value: 48.7%); type: functional

DNA topoisomerase 2-alpha (Homo sapiens), sequence (P11388 whole entry): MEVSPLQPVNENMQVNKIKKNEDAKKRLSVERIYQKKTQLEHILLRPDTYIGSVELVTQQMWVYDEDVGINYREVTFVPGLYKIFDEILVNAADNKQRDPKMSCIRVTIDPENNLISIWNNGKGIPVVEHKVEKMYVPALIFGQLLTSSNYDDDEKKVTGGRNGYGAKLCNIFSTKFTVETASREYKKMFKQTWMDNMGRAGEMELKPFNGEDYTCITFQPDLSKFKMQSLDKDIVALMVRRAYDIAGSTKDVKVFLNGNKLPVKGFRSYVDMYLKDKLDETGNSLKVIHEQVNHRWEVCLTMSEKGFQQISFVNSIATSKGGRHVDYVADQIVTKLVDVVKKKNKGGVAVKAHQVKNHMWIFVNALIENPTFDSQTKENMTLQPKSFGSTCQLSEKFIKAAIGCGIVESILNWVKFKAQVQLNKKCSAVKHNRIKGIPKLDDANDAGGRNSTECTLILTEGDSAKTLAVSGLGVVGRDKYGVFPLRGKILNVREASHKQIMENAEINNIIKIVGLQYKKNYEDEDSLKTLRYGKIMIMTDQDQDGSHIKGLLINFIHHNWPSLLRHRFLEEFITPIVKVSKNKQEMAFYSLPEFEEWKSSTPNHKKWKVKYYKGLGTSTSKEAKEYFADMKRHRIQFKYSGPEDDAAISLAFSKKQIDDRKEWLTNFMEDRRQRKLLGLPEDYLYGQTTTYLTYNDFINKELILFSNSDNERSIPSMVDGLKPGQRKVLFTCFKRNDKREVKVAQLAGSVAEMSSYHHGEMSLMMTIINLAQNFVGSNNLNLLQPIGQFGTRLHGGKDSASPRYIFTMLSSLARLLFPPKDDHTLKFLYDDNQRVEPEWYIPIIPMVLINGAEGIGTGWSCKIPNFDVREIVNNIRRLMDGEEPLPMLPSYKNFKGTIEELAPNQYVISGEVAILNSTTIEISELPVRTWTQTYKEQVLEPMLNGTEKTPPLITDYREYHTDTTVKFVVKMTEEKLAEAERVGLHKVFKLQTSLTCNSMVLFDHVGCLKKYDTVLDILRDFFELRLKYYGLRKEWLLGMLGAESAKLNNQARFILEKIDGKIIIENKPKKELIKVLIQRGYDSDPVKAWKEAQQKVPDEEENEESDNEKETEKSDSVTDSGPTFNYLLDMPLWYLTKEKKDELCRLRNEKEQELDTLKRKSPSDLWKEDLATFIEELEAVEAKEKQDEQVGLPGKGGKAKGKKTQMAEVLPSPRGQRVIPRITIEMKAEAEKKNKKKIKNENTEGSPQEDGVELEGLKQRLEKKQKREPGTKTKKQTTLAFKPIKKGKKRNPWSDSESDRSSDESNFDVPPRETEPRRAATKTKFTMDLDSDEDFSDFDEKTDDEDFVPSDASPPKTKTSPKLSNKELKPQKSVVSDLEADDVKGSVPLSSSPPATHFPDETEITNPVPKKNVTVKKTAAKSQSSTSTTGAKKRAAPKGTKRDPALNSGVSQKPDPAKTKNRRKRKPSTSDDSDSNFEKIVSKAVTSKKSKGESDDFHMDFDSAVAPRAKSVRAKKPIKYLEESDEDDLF

Structure (SMILES)	inhibition of growth at 0.6 µg/mL [1] [%]	IC50 [3] [nM]	IC50 [4] [nM]	IC50 [5] [nM]	IC50 [6] [nM]	other results
CCCCOc1c(OC)ccc2c1c[n+]1c3c2ccc2c4c(cc(c23)CC1)OCO4	62.6					
COc1cc([C@@H]2c3cc4c(cc3[C@@H](O[C@@H]3O[C@@H]5CO[C@@H](C)O[C@H]5[C@H](O)[C@H]3O)[C@H]3COC(=O)[C@H]23)OCO4)cc(OC)c1O						inhibition [2]: Active
COc1ccc2c(c[n+]3c4c2ccc2c5c(cc(c24)CC3)OCO5)c1OS(=O)(=O)c1ccccc1	56.2					
COc1ccc2c(c[n+]3c4c2ccc2c5c(cc(c24)CC3)OCO5)c1OC(C)=O	88.7	840	90	190	1010	
COc1ccc2c(c[n+]3c4c2ccc2c5c(cc(c24)CC3)OCO5)c1OC(=O)c1ccc2c(c1)OCO2	88.6	450	3060	220	420	
COc1ccc2c(c[n+]3c4c2ccc2c5c(cc(c24)CC3)OCO5)c1OCc1ccc(F)cc1F	50.7					
COc1ccc2c(c[n+]3c4c2ccc2c5c(cc(c24)CC3)OCO5)c1OC(=O)c1ccc(F)cc1F	92.5	390	3110	130	620	
CCOc1c(OC)ccc2c1c[n+]1c3c2ccc2c4c(cc(c23)CC1)OCO4	41.9					
COc1ccc2c(c[n+]3c4c2ccc2c5c(cc(c24)CC3)OCO5)c1OC(=O)c1ccccc1F	93.7	280	420	150	930	
COc1ccc2c(c[n+]3c4c2ccc2c5c(cc(c24)CC3)OCO5)c1OC(=O)c1ccc(C)cc1	63.7					
COc1ccc2c(c[n+]3c4c2ccc2c5c(cc(c24)CC3)OCO5)c1OS(=O)(=O)c1ccc(NC(C)=O)cc1	8.9					
COc1ccc2c(c[n+]3c4c2ccc2c5c(cc(c24)CC3)OCO5)c1OC(=O)c1ccccc1Cl	62.3					
COc1ccc2c(c[n+]3c4c2ccc2c5c(cc(c24)CC3)OCO5)c1OC(=O)c1ccc(C)c([N+](=O)[O-])c1	50.9					
COc1ccc2c(c[n+]3c4c2ccc2c5c(cc(c24)CC3)OCO5)c1O	50					
COc1cc(C(=O)Oc2c(OC)ccc3c2c[n+]2c4c3ccc3c5c(cc(c34)CC2)OCO5)cc(OC)c1OC	86.5	370	920	320	380	
COc1ccc2c(c[n+]3c4c2ccc2c5c(cc(c24)CC3)OCO5)c1OC	53.4	1710	560	710	1200	
COc1cccc2c1C(=O)c1c(O)c3c(c(O)c1C2=O)C[C@@](O)(C(=O)CO)C[C@@H]3O[C@H]1C[C@H](N)[C@H](O)[C@H](C)O1 [DOXORUBICIN]						IC50 [7]: 24.4 µg/mL (≈ 44.9 µM)
CC[C@@]1(O)C(=O)OCc2c1cc1n(c2=O)Cc2cc3cc(O)ccc3nc2-1 [HYDROXYCAMPTOTHECIN]	85.4					inhibition [8]: Active
COc1ccc2c(c[n+]3c4c2ccc2c5c(cc(c24)CC3)OCO5)c1OC(=O)c1ccc(F)c([N+](=O)[O-])c1	69.6					
COc1ccc(C(=O)Oc2c(OC)ccc3c2c[n+]2c4c3ccc3c5c(cc(c34)CC2)OCO5)cc1[N+](=O)[O-]	53.6					
COc1ccc2c(c[n+]3c4c2ccc2c5c(cc(c24)CC3)OCO5)c1OC(=O)c1ccc(F)cc1	70.3					
COc1ccc(C(=O)Oc2c(OC)ccc3c2c[n+]2c4c3ccc3c5c(cc(c34)CC2)OCO5)cc1	84.5	430	390	410	440	
COc1ccc2c(c[n+]3c4c2ccc2c5c(cc(c24)CC3)OCO5)c1OC(=O)c1ccccc1.[Cl-]	86.6	410	5610	140	470	Activity [9]: 73.3%; inhibition [10]: Active; IC50 [7]: 3.66 µg/mL; Activity [11]: 45.9%; inhibition [12]: Active; Activity [13]: 57.5%; IC50 [14]: 2.5 µg/mL; Activity [15]: 2.29%; Activity [16]: 51.8%; Activity [17]: 2.18%; Activity [18]: 24.6%; Activity [19]: 29.3%; Activity [20]: 13.2%
COc1ccc2c(c[n+]3c4c2ccc2c5c(cc(c24)CC3)OCO5)c1OCc1ccccc1	53.3					
